Values after ≈ are worked out from the molar mass of the structure shown. Active and inactive are the calls of the source. The calls are words filed in the database; no cut-off is given here.
Legend:
RXR alpha/PPAR gamma = biological target: T1, RXR alpha/PPAR gamma (Homo sapiens, UniProt P19793+P37231); experiment: Agonist activity at human CMV-fused […]/RXRalpha (unknown origin) expressed in African green monkey CV1 cells transfected with luciferase plasmid measured after 24 hrs by luciferase reporter gene assay; type: cell-based, CV-1
T1 sequence (P37231 whole entry): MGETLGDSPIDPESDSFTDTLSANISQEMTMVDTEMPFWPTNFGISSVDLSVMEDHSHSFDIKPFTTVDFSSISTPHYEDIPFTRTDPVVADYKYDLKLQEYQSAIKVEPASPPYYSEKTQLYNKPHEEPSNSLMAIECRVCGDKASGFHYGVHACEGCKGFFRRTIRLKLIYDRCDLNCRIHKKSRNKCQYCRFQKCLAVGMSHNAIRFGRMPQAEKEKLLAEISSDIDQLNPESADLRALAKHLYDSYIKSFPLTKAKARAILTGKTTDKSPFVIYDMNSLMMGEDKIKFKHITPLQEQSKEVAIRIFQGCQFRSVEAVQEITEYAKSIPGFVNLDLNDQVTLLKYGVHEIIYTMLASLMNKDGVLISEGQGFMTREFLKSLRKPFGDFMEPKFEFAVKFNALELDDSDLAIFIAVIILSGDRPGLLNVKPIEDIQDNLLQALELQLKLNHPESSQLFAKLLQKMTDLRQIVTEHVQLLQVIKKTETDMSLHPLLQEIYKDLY
T1 sequence (P19793 whole entry): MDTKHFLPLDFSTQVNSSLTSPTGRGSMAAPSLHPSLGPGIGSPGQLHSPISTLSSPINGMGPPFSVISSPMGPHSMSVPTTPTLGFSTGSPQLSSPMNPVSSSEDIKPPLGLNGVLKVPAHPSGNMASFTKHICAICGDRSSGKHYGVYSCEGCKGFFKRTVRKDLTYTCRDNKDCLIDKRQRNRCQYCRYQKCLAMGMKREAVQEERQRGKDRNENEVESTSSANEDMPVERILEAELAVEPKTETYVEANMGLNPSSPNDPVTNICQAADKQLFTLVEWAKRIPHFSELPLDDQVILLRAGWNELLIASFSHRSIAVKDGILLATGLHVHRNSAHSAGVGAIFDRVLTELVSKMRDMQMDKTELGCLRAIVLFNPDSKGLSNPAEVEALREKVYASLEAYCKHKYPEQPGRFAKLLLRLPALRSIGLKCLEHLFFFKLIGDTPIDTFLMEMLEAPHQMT
Method in brief: (§1)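 CV1 cells were transfected, in DMEM with 5% charcoal-stripped FBS, with CMV-driven full PPARγ and RXRα plus a 2×PPRE TK-promoter luciferase reporter. After overnight growth, cells were replated at 15000/well for 4 h, then treated with 0.17 nM–10 μM in half-log dilutions for 24 h. Lysate luminescence was expressed as % of the maximum from 10 μM reference PPARγ agonist and fit to a 4-parameter logistic.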

[1] = Clearance in mouse hepatocytes by LC-MS/MS analysis; type: ADME, cell-based, Hepatocyte
[2] = Solubility of the compound in FaSSIF; type: physicochemical
[3] = Clearance in mouse liver microsomes by LC-MS/MS analysis; type: ADME, Microsome
Rattus norvegicus [4] = experiment: Hypoglycemic activity in Zucker fatty diabetes mellitus rat model assessed as reduction in blood glucose level administered orally for 21 days and measured at 10 to 60 mins post glucose challenge on day 1 by OGTT; type: functional, organism-based; conditions: dose 0.03-1 mg/kg, time 21.0 day
[5] = biological target: T2, Peroxisome proliferator-activated receptor alpha (Homo sapiens) (UniProt Q07869); experiment: Agonist activity at human Gal4-fused PPARalpha LBD expressed in African green monkey CV1 cells cotransfected with pRL-SV40 plasmid assessed as maximum efficacy measured after 24 hrs by luciferase reporter gene assay relative to control; type: cell-based; conditions: CV-1
T2 sequence (whole entry): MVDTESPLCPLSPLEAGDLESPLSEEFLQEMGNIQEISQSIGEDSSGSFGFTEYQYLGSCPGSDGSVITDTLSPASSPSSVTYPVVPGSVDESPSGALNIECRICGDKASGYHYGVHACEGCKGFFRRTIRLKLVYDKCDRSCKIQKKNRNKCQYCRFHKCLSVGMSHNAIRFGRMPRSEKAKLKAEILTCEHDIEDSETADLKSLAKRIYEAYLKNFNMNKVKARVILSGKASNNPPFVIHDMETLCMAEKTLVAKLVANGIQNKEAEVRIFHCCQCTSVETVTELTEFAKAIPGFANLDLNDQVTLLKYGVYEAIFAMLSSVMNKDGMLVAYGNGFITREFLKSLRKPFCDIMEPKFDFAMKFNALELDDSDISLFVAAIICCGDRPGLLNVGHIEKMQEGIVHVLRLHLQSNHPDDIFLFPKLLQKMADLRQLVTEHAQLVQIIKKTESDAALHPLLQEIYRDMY
Method in brief: (§2)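 CV1 African green monkey kidney cells were cotransfected, in DMEM with 5% charcoal-stripped FBS, with two plasmids: an SV40-driven Gal4 DBD–PPARα or PPARδ LBD hybrid, and a 5×Gal4-element firefly luciferase reporter. Cells were replated at 15000/well for 4 h, then exposed to 0.17 nM–10 μM in half-log steps for 24 h. Luciferase was read, normalized to maximum from 10 μM reference agonist, and fit by a 4-parameter model.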

[6] = Solubility of the compound in 0.01 N HCl; type: physicochemical
[7] = biological target: RXR alpha/PPAR gamma (Homo sapiens) (UniProt P37231+P19793); experiment: Agonist activity at human CMV-fused PPARgamma […]/RXRalpha (unknown origin) expressed in African green monkey CV1 cells transfected with luciferase plasmid assessed as maximum efficacy measured after 24 hrs by luciferase reporter gene assay relative to control; type: cell-based; conditions: CV-1; method in brief: as §1
[8] = biological target: T3, Peroxisome proliferator-activated receptor delta (Homo sapiens, UniProt Q03181); experiment: Agonist activity at human Gal4-fused PPARdelta LBD expressed in African green monkey CV1 cells cotransfected with pRL-SV40 plasmid measured after 24 hrs by luciferase reporter gene assay; type: cell-based, CV-1; method in brief: as §2
T3 sequence (Q03181 whole entry): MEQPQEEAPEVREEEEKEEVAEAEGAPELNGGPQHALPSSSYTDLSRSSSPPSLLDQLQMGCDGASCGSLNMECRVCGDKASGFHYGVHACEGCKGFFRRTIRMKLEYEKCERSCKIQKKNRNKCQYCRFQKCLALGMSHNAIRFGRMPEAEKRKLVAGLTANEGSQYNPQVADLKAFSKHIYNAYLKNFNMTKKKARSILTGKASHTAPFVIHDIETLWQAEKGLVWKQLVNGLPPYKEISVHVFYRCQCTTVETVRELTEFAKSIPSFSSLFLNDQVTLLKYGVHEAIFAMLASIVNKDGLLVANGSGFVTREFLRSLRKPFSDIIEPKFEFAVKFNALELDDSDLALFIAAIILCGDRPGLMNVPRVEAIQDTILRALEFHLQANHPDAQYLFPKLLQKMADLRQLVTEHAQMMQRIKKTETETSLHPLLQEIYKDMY

[9] = biological target: Voltage-gated inwardly rectifying potassium channel KCNH2 (Homo sapiens, UniProt Q12809); experiment: Inhibition of human ERG at 10 to 100 uM; conditions: dose 10-100 µM
Chain of Voltage-gated inwardly rectifying potassium channel KCNH2 (Q12809 whole entry): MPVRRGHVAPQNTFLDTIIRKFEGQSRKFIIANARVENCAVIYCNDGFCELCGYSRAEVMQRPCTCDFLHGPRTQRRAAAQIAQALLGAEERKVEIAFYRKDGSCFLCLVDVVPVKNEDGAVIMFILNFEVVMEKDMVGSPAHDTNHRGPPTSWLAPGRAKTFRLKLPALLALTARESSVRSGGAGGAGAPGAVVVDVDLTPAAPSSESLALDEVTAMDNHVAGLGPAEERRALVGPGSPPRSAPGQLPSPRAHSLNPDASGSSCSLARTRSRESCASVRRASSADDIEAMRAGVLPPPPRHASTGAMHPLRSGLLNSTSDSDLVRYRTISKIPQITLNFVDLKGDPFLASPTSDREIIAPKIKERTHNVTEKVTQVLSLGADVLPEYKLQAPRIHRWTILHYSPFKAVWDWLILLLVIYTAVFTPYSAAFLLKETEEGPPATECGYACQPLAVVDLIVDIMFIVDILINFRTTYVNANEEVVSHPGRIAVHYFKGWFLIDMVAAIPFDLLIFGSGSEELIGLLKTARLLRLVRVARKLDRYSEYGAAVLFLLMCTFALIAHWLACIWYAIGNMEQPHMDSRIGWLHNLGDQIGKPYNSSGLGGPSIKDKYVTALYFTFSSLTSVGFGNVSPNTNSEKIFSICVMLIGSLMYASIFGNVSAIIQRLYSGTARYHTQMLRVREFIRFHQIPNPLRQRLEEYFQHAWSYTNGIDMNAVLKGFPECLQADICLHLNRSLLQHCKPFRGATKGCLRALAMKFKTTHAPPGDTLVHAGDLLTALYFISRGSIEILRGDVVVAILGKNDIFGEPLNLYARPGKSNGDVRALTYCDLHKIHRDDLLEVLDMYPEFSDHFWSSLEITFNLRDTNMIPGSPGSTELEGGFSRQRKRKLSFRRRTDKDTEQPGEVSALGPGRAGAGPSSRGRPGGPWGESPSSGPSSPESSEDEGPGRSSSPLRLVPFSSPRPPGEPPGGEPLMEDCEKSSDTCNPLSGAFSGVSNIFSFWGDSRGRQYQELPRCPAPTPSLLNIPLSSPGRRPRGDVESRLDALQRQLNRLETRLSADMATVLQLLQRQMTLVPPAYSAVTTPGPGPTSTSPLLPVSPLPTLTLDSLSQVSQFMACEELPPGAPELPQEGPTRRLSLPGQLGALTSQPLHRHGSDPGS

[10] = Drug metabolism in mouse hepatocytes assessed as glucuronidation by LC-MS/MS analysis; type: ADME, cell-based, Hepatocyte
Rattus norvegicus [11] = experiment: Hypoglycemic activity in Zucker fatty diabetes mellitus rat model assessed as increase in insulin levels in plasma at 0.03 to 1 mg/kg, po administered for 21 days and measured at 10 to 60 mins post glucose challenge on day 21 by OGTT; type: functional, organism-based; conditions: dose 0.03-1 mg/kg, time 21.0 day

Row | SMILES | EC50 (RXR alpha/PPAR gamma) [µM] | CLH [1] [h⁻¹] | solubility [2] [µg/mL] | CLH [3] [h⁻¹] | Activity (Rattus norvegicus [4]) | Emax [5] [%] | solubility [6] [µg/mL] | Emax [7] [%] | EC50 [8] [µM] | inhibition (INH) [9] | Drug metabolism [10] | Activity (Rattus norvegicus [11])
1 | CC#C[C@@H](CC(=O)O)c1ccc(OCc2ccc(CN3CCC4(C=Cc5ccccc54)CC3)cc2)cc1 [LY2881835] | > 10 | 0.09 | 7 (≈ 14.2 µM) | 0.131 | Dose-dependent effect | 4 | 13 (≈ 26.4 µM) | 7 | > 10 | Not Active | Metabolite_Detected | Active
2 | CC#C[C@@H](CC(=O)O)c1ccc(OCc2ccc(CN3CCCc4cccc(OC)c43)s2)cc1 | > 10 | < 0.05 | 35 (≈ 73.6 µM) | 0.022 | Dose-dependent effect | 4 | 46 (≈ 96.7 µM) | 8 | > 10 | Not Active | Metabolite_Detected | Active
3 | CC#C[C@@H](CC(=O)O)c1ccc(OCc2ccc(CN3CCC4(CCc5ccccc54)CC3)s2)cc1 | > 10 | 0.1 | 6 (≈ 12 µM) | 0.288 | Dose-dependent effect | 4 | 55 (≈ 110 µM) | 15 | > 10 | Not Active | Metabolite_Detected | Active

From ChEMBL document CHEMBL4765234 (J Med Chem, 2016)
